Columns and labels:
[1] = Selectivity ratio of Ki for uPA to Ki for human recombinant factor 9a
Coagulation factor X = Coagulation factor X (Homo sapiens, UniProt P00742); assay: Inhibition of factor 10a by amidolytic assay
Method in brief: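 […] taken as the mean of at least three experiments. Variation between runs stated as under 10%.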

[2] = Selectivity ratio of Ki for factor 10a to Ki for human recombinant factor 9a
Coagulation factor IX = Coagulation factor IX (Homo sapiens, UniProt P00740); assay: Inhibition of human recombinant factor 9a by amidolytic assay
[3] = target: Urokinase-type plasminogen activator (Homo sapiens, UniProt P00749)

Chain of Coagulation factor IX (P00740 47-191 limits assumed): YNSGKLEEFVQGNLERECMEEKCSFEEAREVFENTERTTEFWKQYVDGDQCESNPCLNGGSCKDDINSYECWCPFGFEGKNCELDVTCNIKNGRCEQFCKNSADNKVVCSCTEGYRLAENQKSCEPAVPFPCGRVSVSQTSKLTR
Chain of Coagulation factor IX (P00740 227-461 limits assumed): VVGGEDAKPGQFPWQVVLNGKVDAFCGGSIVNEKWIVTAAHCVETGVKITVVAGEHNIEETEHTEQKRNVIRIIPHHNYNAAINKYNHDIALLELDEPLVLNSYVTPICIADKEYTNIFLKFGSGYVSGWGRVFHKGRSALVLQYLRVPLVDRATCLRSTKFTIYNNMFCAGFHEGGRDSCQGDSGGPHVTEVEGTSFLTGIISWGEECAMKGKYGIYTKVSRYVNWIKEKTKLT
Chain of Coagulation factor X (P00742 41-179 limits assumed): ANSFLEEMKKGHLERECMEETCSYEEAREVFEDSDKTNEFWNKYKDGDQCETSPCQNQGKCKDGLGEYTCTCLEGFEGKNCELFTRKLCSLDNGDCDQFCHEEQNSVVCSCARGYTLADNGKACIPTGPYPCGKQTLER
Chain of Coagulation factor X (P00742 235-488 limits assumed): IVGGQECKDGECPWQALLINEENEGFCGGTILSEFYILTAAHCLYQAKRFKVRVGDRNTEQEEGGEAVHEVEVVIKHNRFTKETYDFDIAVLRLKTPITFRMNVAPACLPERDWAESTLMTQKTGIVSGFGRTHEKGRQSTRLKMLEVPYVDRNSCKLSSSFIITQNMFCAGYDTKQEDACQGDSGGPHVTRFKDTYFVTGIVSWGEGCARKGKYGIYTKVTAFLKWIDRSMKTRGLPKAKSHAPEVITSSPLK

## COc1ccc(NC(=O)OCC(Oc2cccc3sc(C(=N)N)cc23)c2ccccc2)cc1 (stereo not drawn)
[1]
  Ratio Ki: 45
Coagulation factor X
  Ki: 0.8 µM
[2]
  Ratio Ki: 160
Coagulation factor IX
  Ki: 0.005 µM
[3]
  Ki: 0.226 µM

## COC(=O)Cn1nc(C)c(NC(=O)OCC(Oc2cccc3sc(C(=N)N)cc23)c2ccccc2)c1C (stereo not drawn)
[1]
  Ratio Ki: 5
Coagulation factor X
  Ki: 1.3 µM
[2]
  Ratio Ki: 118
Coagulation factor IX
  Ki: 0.011 µM
[3]
  Ki: 0.059 µM

## CNCc1cc(NC(=O)OCC(Oc2cccc3sc(C(=N)N)cc23)c2ccccc2)n(C)n1 (stereo not drawn)
[1]
  Ratio Ki: 50
Coagulation factor X
  Ki: 1.27 µM
[2]
  Ratio Ki: 254
Coagulation factor IX
  Ki: 0.005 µM
[3]
  Ki: 0.251 µM

## CN(C)CCOc1ccc(NC(=O)OCC(Oc2cccc3sc(C(=N)N)cc23)c2ccccc2)cc1 (stereo not drawn)
[1]
  Ratio Ki: 50
Coagulation factor X
  Ki: 0.872 µM
[2]
  Ratio Ki: 218
Coagulation factor IX
  Ki: 0.004 µM
[3]
  Ki: 0.201 µM

## N=C(N)c1cc2c(OC(COC(=O)Nc3ccccc3)c3ccccc3)cc(F)cc2s1 (stereo not drawn)
[1]
  Ratio Ki: 137
Coagulation factor X
  Ki: 1.59 µM
[2]
  Ratio Ki: 102
Coagulation factor IX
  Ki: 0.0155 µM
[3]
  Ki: 2.11 µM

## N=C(N)c1cc2c(OC(C(=O)Nc3ccccc3)c3ccccc3)cccc2s1 (stereo not drawn)
Coagulation factor X
  Ki: 0.15 µM
Coagulation factor IX
  Ki: 0.17 µM
[3]
  Ki: 0.14 µM

## N=C(N)c1cc2c(OC(COC(=O)Nc3ccccc3)c3ccccc3)cccc2s1 (stereo not drawn)
[1]
  Ratio Ki: 44
Coagulation factor X
  Ki: 1.81 µM
[2]
  Ratio Ki: 181
Coagulation factor IX
  Ki: 0.01 µM
[3]
  Ki: 0.44 µM

## Cc1ccccc1NC(=O)OCC(Oc1cccc2sc(C(=N)N)cc12)c1ccccc1 (stereo not drawn)
[1]
  Ratio Ki: 36
Coagulation factor X
  Ki: 1.18 µM
[2]
  Ratio Ki: 148
Coagulation factor IX
  Ki: 0.008 µM
[3]
  Ki: 0.308 µM

## N=C(N)c1cc2c(OC(C(=O)NCc3ccccc3)c3ccccc3)cccc2s1 (stereo not drawn)
Coagulation factor X
  Ki: 0.95 µM
Coagulation factor IX
  Ki: 0.39 µM
[3]
  Ki: 0.51 µM

## COC(=O)C(C)Oc1cccc2sc(C(=N)N)cc12 (stereo not drawn)
Coagulation factor X
  Ki: > 100 µM
Coagulation factor IX
  Ki: 5.15 µM
[3]
  Ki: 2.27 µM

## N=C(N)c1cc2c(OC(CNC(=O)Oc3ccccc3)c3ccccc3)cccc2s1 (stereo not drawn)
Coagulation factor X
  Ki: 0.56 µM
Coagulation factor IX
  Ki: 0.05 µM
[3]
  Ki: 0.085 µM

## COCc1cc(NC(=O)OCC(Oc2cccc3sc(C(=N)N)cc23)c2ccccc2)n(C)n1 (stereo not drawn)
[1]
  Ratio Ki: 12
Coagulation factor X
  Ki: 1.56 µM
[2]
  Ratio Ki: 173
Coagulation factor IX
  Ki: 0.009 µM
[3]
  Ki: 0.109 µM

## CCOC(=O)c1nccn1-c1ccc(NC(=O)C(Oc2cccc3sc(C(=N)N)cc23)c2ccccc2)cc1 (stereo not drawn)
Coagulation factor X
  Ki: 0.0026 µM
Coagulation factor IX
  Ki: 0.42 µM
[3]
  Ki: 0.19 µM

## N=C(N)c1cc2c(OC(CNCc3ccccc3)c3ccccc3)cccc2s1 (stereo not drawn)
Coagulation factor X
  Ki: 0.25 µM
Coagulation factor IX
  Ki: 0.1 µM
[3]
  Ki: 0.31 µM

## COc1ccccc1NC(=O)C(Oc1cccc2sc(C(=N)N)cc12)c1ccccc1 (stereo not drawn)
Coagulation factor X
  Ki: 0.07 µM
Coagulation factor IX
  Ki: 0.14 µM
[3]
  Ki: 0.12 µM

## COC(=O)C(Oc1cccc2sc(C(=N)N)cc12)c1ccccc1 (stereo not drawn)
Coagulation factor X
  Ki: 13.8 µM
Coagulation factor IX
  Ki: 0.5 µM
[3]
  Ki: 0.5 µM

## N=C(N)c1cc2c(OC(C(=O)Nc3ccc(C(=O)N4CCCC4)cc3)c3ccccc3)cccc2s1 (stereo not drawn)
Coagulation factor X
  Ki: 0.0005 µM
Coagulation factor IX
  Ki: 0.29 µM
[3]
  Ki: 0.13 µM

## N=C(N)c1cc2c(OC(COC(=O)Nc3cccc(F)c3)c3ccccc3)cccc2s1 (stereo not drawn)
[1]
  Ratio Ki: 37
Coagulation factor X
  Ki: 1.3 µM
[2]
  Ratio Ki: 52
Coagulation factor IX
  Ki: 0.025 µM
[3]
  Ki: 0.935 µM

## CN(C)Cc1ccccc1NC(=O)OCC(Oc1cc(F)cc2sc(C(=N)N)cc12)c1ccccc1 (stereo not drawn)
[1]
  Ratio Ki: 117
Coagulation factor X
  Ki: 1.36 µM
[2]
  Ratio Ki: 169
Coagulation factor IX
  Ki: 0.0081 µM
[3]
  Ki: 0.94 µM

## N=C(N)c1cc2c(OC(COC(=O)Nc3ccc(F)cc3F)c3ccccc3)cccc2s1 (stereo not drawn)
[1]
  Ratio Ki: 82
Coagulation factor X
  Ki: 1.48 µM
[2]
  Ratio Ki: 212
Coagulation factor IX
  Ki: 0.007 µM
[3]
  Ki: 0.575 µM

## COc1ccc(NC(=O)OC[C@H](Oc2cccc3sc(C(=N)N)cc23)c2ccccc2)cc1
[1]
  Ratio Ki: 30
Coagulation factor X
  Ki: 0.6 µM
[2]
  Ratio Ki: 200
Coagulation factor IX
  Ki: 0.003 µM
[3]
  Ki: 0.089 µM

## N=C(N)c1cc2c(OC(CO)c3ccccc3)cccc2s1 (stereo not drawn)
Coagulation factor X
  Ki: 1.74 µM
Coagulation factor IX
  Ki: 0.27 µM

## CN(C)Cc1ccccc1NC(=O)OCC(Oc1cccc2sc(C(=N)N)cc12)c1ccccc1 (stereo not drawn)
[1]
  Ratio Ki: 76
Coagulation factor X
  Ki: 0.828 µM
[2]
  Ratio Ki: 104
Coagulation factor IX
  Ki: 0.008 µM
[3]
  Ki: 0.609 µM

## CNC(=O)OCC(Oc1cccc2sc(C(=N)N)cc12)c1ccccc1 (stereo not drawn)
Coagulation factor X
  Ki: 0.7 µM
Coagulation factor IX
  Ki: 0.097 µM
[3]
  Ki: 0.21 µM

## COc1cccc(NC(=O)C(Oc2cccc3sc(C(=N)N)cc23)c2ccccc2)c1 (stereo not drawn)
Coagulation factor X
  Ki: 0.29 µM
Coagulation factor IX
  Ki: 0.13 µM
[3]
  Ki: 0.17 µM

## CC(C)CNCc1ccccc1NC(=O)OCC(Oc1cccc2sc(C(=N)N)cc12)c1ccccc1 (stereo not drawn)
[1]
  Ratio Ki: 367
Coagulation factor X
  Ki: 0.583 µM
[2]
  Ratio Ki: 292
Coagulation factor IX
  Ki: 0.002 µM
[3]
  Ki: 0.733 µM

## CN1CCN(Cc2ccc(NC(=O)OCC(Oc3cccc4sc(C(=N)N)cc34)c3ccccc3)cc2)CC1 (stereo not drawn)
[1]
  Ratio Ki: 20
Coagulation factor X
  Ki: 1.56 µM
[2]
  Ratio Ki: 156
Coagulation factor IX
  Ki: 0.01 µM
[3]
  Ki: 0.201 µM

## N=C(N)c1cc2c(OC(COC(=O)Nc3ccccc3CN)c3ccccc3)cc(F)cc2s1 (stereo not drawn)
[1]
  Ratio Ki: 190
Coagulation factor X
  Ki: 2.11 µM
[2]
  Ratio Ki: 486
Coagulation factor IX
  Ki: 0.0044 µM
[3]
  Ki: 0.828 µM

## Cc1noc(C)c1NC(=O)OCC(Oc1cccc2sc(C(=N)N)cc12)c1ccccc1 (stereo not drawn)
[1]
  Ratio Ki: 12
Coagulation factor X
  Ki: 2.25 µM
[2]
  Ratio Ki: 210
Coagulation factor IX
  Ki: 0.012 µM
[3]
  Ki: 0.142 µM

## COc1ccc(NC(=O)C(Oc2cccc3sc(C(=N)N)cc23)c2ccccc2)cc1 (stereo not drawn)
Coagulation factor X
  Ki: 0.052 µM
Coagulation factor IX
  Ki: 0.14 µM
[3]
  Ki: 0.14 µM

## N=C(N)c1cc2c(OC(COC(=O)NCc3ccccc3)c3ccccc3)cccc2s1 (stereo not drawn)
Coagulation factor X
  Ki: 0.83 µM
Coagulation factor IX
  Ki: 0.061 µM
[3]
  Ki: 0.51 µM

## N=C(N)c1cc2c(OC(COC(=O)Nc3ccccc3CN)c3ccccc3)cccc2s1 (stereo not drawn)
[1]
  Ratio Ki: 74
Coagulation factor X
  Ki: 0.825 µM
[2]
  Ratio Ki: 206
Coagulation factor IX
  Ki: 0.004 µM
[3]
  Ki: 0.297 µM

## N=C(N)c1cc2c(OC(CN)c3ccccc3)cccc2s1 (stereo not drawn)
Coagulation factor X
  Ki: 4.45 µM
Coagulation factor IX
  Ki: 0.16 µM
[3]
  Ki: 0.27 µM

## COC(=O)CCNC(=O)C(Oc1cccc2sc(C(=N)N)cc12)c1ccccc1 (stereo not drawn)
Coagulation factor IX
  Ki: 8.4 µM

## N=C(N)c1cc2c(OC(CNC(=O)Nc3ccccc3)c3ccccc3)cccc2s1 (stereo not drawn)
Coagulation factor X
  Ki: 0.96 µM
Coagulation factor IX
  Ki: 0.029 µM
[3]
  Ki: 0.25 µM

## N=C(N)c1cc2c(OC(COC(=O)Nc3c(F)cccc3F)c3ccccc3)cccc2s1 (stereo not drawn)
[1]
  Ratio Ki: 34
Coagulation factor X
  Ki: 1.3 µM
[2]
  Ratio Ki: 186
Coagulation factor IX
  Ki: 0.007 µM
[3]
  Ki: 0.249 µM

## N=C(N)c1cc2c(OC(COC(=O)Nc3ccccc3F)c3ccccc3)cccc2s1 (stereo not drawn)
[1]
  Ratio Ki: 62
Coagulation factor X
  Ki: 0.55 µM
[2]
  Ratio Ki: 110
Coagulation factor IX
  Ki: 0.005 µM
[3]
  Ki: 0.331 µM

## CNCc1ccccc1NC(=O)OCC(Oc1cccc2sc(C(=N)N)cc12)c1ccccc1 (stereo not drawn)
[1]
  Ratio Ki: 103
Coagulation factor X
  Ki: 1.15 µM
[2]
  Ratio Ki: 383
Coagulation factor IX
  Ki: 0.003 µM
[3]
  Ki: 0.308 µM

## N=C(N)c1cc2c(O[C@@H](c3ccccc3)c3nc(-c4ccccc4)no3)cccc2s1
Coagulation factor X
  Ki: 3.97 µM
Coagulation factor IX
  Ki: 0.27 µM
[3]
  Ki: 0.65 µM

## CCNC(=O)OCC(Oc1cccc2sc(C(=N)N)cc12)c1ccccc1 (stereo not drawn)
Coagulation factor X
  Ki: 0.36 µM
Coagulation factor IX
  Ki: 0.028 µM
[3]
  Ki: 0.15 µM

## CN(C)CCNC(=O)C(Oc1cccc2sc(C(=N)N)cc12)c1ccccc1 (stereo not drawn)
Coagulation factor X
  Ki: 3.4 µM
Coagulation factor IX
  Ki: 1 µM
[3]
  Ki: 2.13 µM

## CC(=O)NCC(Oc1cccc2sc(C(=N)N)cc12)c1ccccc1 (stereo not drawn)
Coagulation factor X
  Ki: 1.3 µM
Coagulation factor IX
  Ki: 0.34 µM
[3]
  Ki: 0.22 µM

## CN(C)C(=O)c1ccc(NC(=O)C(Oc2cccc3sc(C(=N)N)cc23)c2ccccc2)cc1 (stereo not drawn)
Coagulation factor X
  Ki: 0.0006 µM
Coagulation factor IX
  Ki: 0.37 µM
[3]
  Ki: 0.16 µM

From ChEMBL document CHEMBL1156932, “Structure based drug design: development of potent and selective factor IXa (FIXa) inhibitors” (J Med Chem, 2010)
